Data reported in ChEMBL document CHEMBL3758120, “Synthesis and Mechanism Studies of 1,3-Benzoazolyl Substituted Pyrrolo[2,3-b]pyrazine Derivatives as Nonintercalative Topoisomerase II Catalytic Inhibitors” (J Med Chem, 2016).
pIC50: −log10 of the molar value. Active and inactive are the calls of the source. The calls are words filed in the database; no cut-off is given here.

Tests used:
[1] = target: T1, DNA topoisomerase 2-alpha (Homo sapiens, UniProt P11388); assay: Inhibition of purified human topoisomerase 2-mediated relaxation of supercoiled pBR322 DNA at 20 uM incubated for 30 mins by agarose gel electrophoresis
T1 sequence (P11388 whole entry): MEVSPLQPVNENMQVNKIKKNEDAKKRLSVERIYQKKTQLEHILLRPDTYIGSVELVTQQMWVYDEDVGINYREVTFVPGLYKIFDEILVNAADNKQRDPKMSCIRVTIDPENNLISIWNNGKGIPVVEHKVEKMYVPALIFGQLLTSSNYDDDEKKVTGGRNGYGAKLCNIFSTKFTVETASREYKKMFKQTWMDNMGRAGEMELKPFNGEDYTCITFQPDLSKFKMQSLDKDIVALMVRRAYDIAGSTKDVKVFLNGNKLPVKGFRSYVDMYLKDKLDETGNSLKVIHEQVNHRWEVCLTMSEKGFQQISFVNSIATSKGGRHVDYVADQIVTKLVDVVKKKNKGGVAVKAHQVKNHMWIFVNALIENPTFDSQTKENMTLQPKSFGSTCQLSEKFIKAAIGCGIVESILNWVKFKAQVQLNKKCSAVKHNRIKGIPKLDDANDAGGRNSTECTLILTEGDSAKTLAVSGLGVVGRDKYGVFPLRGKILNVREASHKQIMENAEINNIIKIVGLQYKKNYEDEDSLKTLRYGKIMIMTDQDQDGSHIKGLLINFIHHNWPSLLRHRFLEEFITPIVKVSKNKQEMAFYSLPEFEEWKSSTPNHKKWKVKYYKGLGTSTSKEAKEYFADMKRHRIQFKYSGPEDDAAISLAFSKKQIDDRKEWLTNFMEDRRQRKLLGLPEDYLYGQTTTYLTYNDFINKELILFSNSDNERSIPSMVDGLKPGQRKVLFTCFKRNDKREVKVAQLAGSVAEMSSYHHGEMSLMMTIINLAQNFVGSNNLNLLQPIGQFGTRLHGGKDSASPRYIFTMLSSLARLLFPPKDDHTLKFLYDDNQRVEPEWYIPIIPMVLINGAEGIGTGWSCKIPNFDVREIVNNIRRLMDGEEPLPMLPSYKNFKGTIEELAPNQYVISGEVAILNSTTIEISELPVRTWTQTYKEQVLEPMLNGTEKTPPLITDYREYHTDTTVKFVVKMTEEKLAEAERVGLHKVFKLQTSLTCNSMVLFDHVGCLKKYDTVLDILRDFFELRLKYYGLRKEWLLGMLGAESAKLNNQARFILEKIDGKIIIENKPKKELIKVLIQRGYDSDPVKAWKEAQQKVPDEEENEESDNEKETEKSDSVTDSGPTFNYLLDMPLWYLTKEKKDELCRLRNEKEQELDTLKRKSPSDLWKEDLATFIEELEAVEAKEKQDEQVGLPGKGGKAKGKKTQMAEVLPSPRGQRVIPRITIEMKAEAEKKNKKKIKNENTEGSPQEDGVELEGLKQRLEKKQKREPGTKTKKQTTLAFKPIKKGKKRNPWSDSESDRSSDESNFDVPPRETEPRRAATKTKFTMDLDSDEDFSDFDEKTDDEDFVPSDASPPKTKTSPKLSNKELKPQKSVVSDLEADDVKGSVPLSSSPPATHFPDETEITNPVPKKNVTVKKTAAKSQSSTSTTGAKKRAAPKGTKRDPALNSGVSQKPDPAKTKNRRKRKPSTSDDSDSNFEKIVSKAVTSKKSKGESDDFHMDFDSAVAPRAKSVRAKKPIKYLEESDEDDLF
How it was run: (§1)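 Reactions contained 0.2 μg supercoiled pBR322 in 50 mM Tris-HCl pH 8.0, 150 mM NaCl, 10 mM MgCl2, 0.5 mM DTT, 30 μg/ml BSA, normally 2 mM ATP (1, 2 or 4 mM in ATP-competition runs). Started with 1 U human Topo II, 30 min at 37 °C, stopped with sarcosyl buffer, run on 1% agarose 1.5 h at 75 V, gel-stained and imaged under UV.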

[2] = target: T2, DNA topoisomerase 1 (Homo sapiens) (UniProt P11387); assay: Inhibition of recombinant human topoisomerase 1-mediated relaxation of supercoiled pBR322 DNA at 50 uM incubated for 30 mins by agarose gel electrophoresis
T2 sequence (whole entry): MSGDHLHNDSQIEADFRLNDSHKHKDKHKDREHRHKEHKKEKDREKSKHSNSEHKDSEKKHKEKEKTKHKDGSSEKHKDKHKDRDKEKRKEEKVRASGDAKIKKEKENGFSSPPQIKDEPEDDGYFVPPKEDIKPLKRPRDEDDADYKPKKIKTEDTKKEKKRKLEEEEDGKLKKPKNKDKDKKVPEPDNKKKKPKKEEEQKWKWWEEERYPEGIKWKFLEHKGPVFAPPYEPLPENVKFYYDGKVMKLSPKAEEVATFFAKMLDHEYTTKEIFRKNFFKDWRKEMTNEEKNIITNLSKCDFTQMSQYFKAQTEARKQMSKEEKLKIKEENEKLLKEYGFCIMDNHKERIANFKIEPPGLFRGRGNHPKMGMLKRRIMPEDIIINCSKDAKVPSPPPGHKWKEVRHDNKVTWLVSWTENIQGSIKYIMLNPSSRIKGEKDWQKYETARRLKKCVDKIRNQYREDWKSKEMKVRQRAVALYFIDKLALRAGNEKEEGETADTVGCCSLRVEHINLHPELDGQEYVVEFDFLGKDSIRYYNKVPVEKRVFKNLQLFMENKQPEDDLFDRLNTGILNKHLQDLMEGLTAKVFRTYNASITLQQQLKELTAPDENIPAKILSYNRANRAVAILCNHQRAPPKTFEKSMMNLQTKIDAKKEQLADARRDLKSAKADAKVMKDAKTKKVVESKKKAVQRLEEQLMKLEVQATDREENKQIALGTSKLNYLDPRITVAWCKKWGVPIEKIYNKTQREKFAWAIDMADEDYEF
How it was run: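 Supercoiled pBR322 relaxed by Topo I with compound, incubated 30 min at 37 °C, stopped with 1% SDS dye, run on 1% agarose 1 h at 90 V in TAE, stained and imaged under UV; camptothecin as reference.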

HeLa = assay: Antiproliferative activity against human HeLa cells after 48 hrs by MTT assay; format: functional, cell-based
How it was run: (§2)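 Cells seeded at 5000 per well and left overnight, then exposed to increasing concentrations (0-50 μM) for 48 h. […] HL-60/MX2 is a mitoxantrone-selected HL-60 derivative with reduced Topo IIα/β.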

[3] = Antiproliferative activity against human MDA-MB-201 cells after 48 hrs by MTT assay; format: functional, cell-based; how it was run: as §2
A549 = assay: Antiproliferative activity against human A549 cells after 48 hrs by MTT assay; format: functional, cell-based; conditions: A549, 48 h; how it was run: as §2
K562 = assay: Antiproliferative activity against human K562 cells after 48 hrs by MTT assay; format: functional, cell-based; conditions: K562, 48 h; how it was run: as §2
Raji = assay: Antiproliferative activity against human Raji cells after 48 hrs by MTT assay; format: functional, cell-based; how it was run: as §2
[4] = Antiproliferative activity against human HL60 cells after 48 hrs by MTT assay; format: functional, cell-based; conditions: HL-60, 48 h; how it was run: as §2
[5] = Antiproliferative activity against human HL60/MX2 cells after 48 hrs by MTT assay; format: functional, cell-based; conditions: HL60/MX2, 48 h; how it was run: as §2
HL-60 = assay: Resistance index, ratio of IC50 for human HL60/MX2 cells to IC50 for HL60 cells; format: functional
How it was run: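 Resistance index calculated as MTT-derived IC50 (48 h exposure, 0-50 μM, A570 readout) in HL-60/MX2 divided by IC50 in parental HL-60.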

HEK293 = assay: Cytotoxicity against HEK293 cells after 48 hrs by MTT assay; format: cell-based; conditions: Homo sapiens, HEK293, 48 h
Escherichia coli = assay: Binding affinity to Escherichia coli pBR322 DNA assessed as intercalation of pBR322 DNA at 0.1 to 100 uM by fluorescence based ethidium bromide displacement assay
How it was run: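 Increasing concentrations added to 20 nM pBR322 plasmid with 2.5 μM ethidium bromide in 10 mM HEPES pH 7.9, 100 mM KCl, 5 mM MgCl2, 0.1 mM EDTA. Fluorescence emission spectra recorded (excitation 510 nm, emission max 595 nm) at each concentration; mAMSA used as intercalating reference.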

[6] = target: T1, DNA topoisomerase 2-alpha; assay: Inhibition of purified human topoisomerase 2-mediated relaxation of supercoiled pBR322 DNA at 50 uM incubated for 30 mins by agarose gel electrophoresis; how it was run: as §1

Compound	inhibition [1]	inhibition [2]	pIC50 (HeLa)	pIC50 [3]	pIC50 (A549)	pIC50 (K562)	pIC50 (Raji)	pIC50 [4]	pIC50 [5]	Ratio IC50 (HL-60)	pIC50 (HEK293)	inhibition (Escherichia coli)	inhibition [6]
CCN(CC)CCCn1c(N)c(-c2nc3ccccc3[nH]2)c2nc(C#N)c(C#N)nc21	Active	inactive	5.50	4.54	4.60	5.74	5.73	6.14	5.74	2.5	5.10	–	–
CN(C)CCCCn1c(N)c(-c2nc3ccccc3n2C)c2nc(C#N)c(C#N)nc21	Active	–	6.34	5.75	5.21	5.84	6.49	6.13	5.59	3.5	5.41	–	–
CCN(CC)CCCCn1c(-c2c(N)n(C)c3nc(C#N)c(C#N)nc23)nc2ccccc21	Active	–	4.93	5.16	4.88	5.50	6.22	5.54	5.41	1.3	5.05	–	–
CN(C)CCCn1c(N)c(-c2nc3ccccc3s2)c2nc(C#N)c(C#N)nc21	Active	–	6.14	5.53	5.05	5.74	5.52	6.29	5.88	2.5	5.37	–	–
CCN(CC)CCCn1c(N)c(-c2nc3ccccc3n2C)c2nc(C#N)c(C#N)nc21	Active	–	4.91	5.17	4.97	5.49	5.65	5.55	5.35	1.6	5.14	–	–
CN(C)CCCCn1c(-c2c(N)n(C)c3nc(C#N)c(C#N)nc23)nc2ccccc21	Active	–	4.99	5.19	4.95	4.95	5.97	5.64	5.55	1.2	5.15	–	–
COc1cc(NS(C)(=O)=O)ccc1Nc1c2ccccc2nc2ccccc12	–	–	–	–	–	–	–	–	–	–	–	Active	–
CCN(CC)CCn1c(N)c(-c2nc3ccccc3[nH]2)c2nc(C#N)c(C#N)nc21	–	inactive	4.94	4.59	< 4.30	5.60	5.05	5.73	5.15	3.8	4.91	–	inactive
CN(C)CCn1c(N)c(-c2nc3ccccc3[nH]2)c2nc(C#N)c(C#N)nc21	–	inactive	5.05	4.36	< 4.30	5.20	5.08	5.65	5.42	1.7	5.01	–	inactive
CN(C)CCCn1c(N)c(-c2nc3ccccc3n2C)c2nc(C#N)c(C#N)nc21	Active	–	5.36	5.44	4.93	5.45	6.03	5.67	4.95	5.3	5.08	–	–
